Reference: ChEMBL document CHEMBL2034955, “Thieno[3,2-b]thiophene-2-carboxylic acid derivatives as GPR35 agonists” (Bioorg Med Chem Lett, 2012)
The source made the active and inactive calls. No cut-off for these calls is given here.

Experiments:
[1] = biological target: T1, G-protein coupled receptor 35 (Homo sapiens, UniProt Q9HC97); assay: Agonist activity at GPR35 in human HT-29 cells by dynamic mass redistribution assay; format: functional, cell-based
[2] = biological target: T1, G-protein coupled receptor 35; assay: Agonist activity at GPR35 in human U2OS cells expressing beta-lactamase and Gal4-VP16 transcription factor assessed as beta arrestin translocation after 5 hrs by Tango assay relative to zaprinast; format: functional, cell-based
Summary of the method: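 Tango GPR35-bla U2OS cells seeded at 10,000/well and cultured overnight in DMEM with 10% dialyzed FBS. Ligand stimulation 5 h at 37 °C/5% CO2, then LiveBLAzer FRET B/G substrate loading for 2 h. […] EC50 from monophasic sigmoidal fit. Two independent runs, each in duplicate (n = 4).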

[3] = biological target: T1, G-protein coupled receptor 35; assay: Agonist activity at GPR35 in human HT-29 cells by dynamic mass redistribution assay relative to zaprinast; format: functional, cell-based
[4] = biological target: T1, G-protein coupled receptor 35; assay: Agonist activity at GPR35 in human U20S cells expressing beta-lactamase and Gal4-VP16 transcription factor assessed as beta arrestin translocation after 5 hrs by Tango assay; format: functional, cell-based, U2OS
Summary of the method: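 Tango GPR35-bla U2OS cells seeded at 10,000/well and cultured overnight in DMEM with 10% dialyzed FBS. Ligand stimulation 5 h at 37 °C/5% CO2, then LiveBLAzer FRET B/G substrate loading for 2 h. EC50 from monophasic sigmoidal fit. Two independent runs, each in duplicate (n = 4).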

[5] = biological target: T1, G-protein coupled receptor 35; assay: Agonist activity at GPR35 in human U20S cells expressing beta-lactamase and Gal4-VP16 transcription factor assessed as beta arrestin translocation at 64 uM after 5 hrs by Tango assay in the presence of ML-145; format: functional, cell-based; settings: U2OS
Summary of the method: (§1)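 Tango antagonist format in GPR35-bla U2OS cells. Agonist at a fixed dose was combined with varying ML-145 doses, followed by 5 h stimulation at 37 °C and 2 h FRET B/G substrate loading. Coumarin/fluorescein ratio read out, with IC50 derived. Two independent runs, each in duplicate (n = 4).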

[6] = biological target: T1, G-protein coupled receptor 35; assay: Agonist activity at GPR35 in human U20S cells expressing beta-lactamase and Gal4-VP16 transcription factor assessed as beta arrestin translocation at 20 uM after 5 hrs by Tango assay in the presence of ML-145; format: functional, cell-based; settings: U2OS; summary of the method: as §1
[7] = biological target: T1, G-protein coupled receptor 35; assay: Agonist activity at GPR35 in human HT-29 cells at 250 nM by dynamic mass redistribution assay in presence of CID 2745687; format: functional, cell-based
Summary of the method: (§2)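 Native HT-29 cells seeded at 32,000/well and cultured overnight to confluence in McCoy's 5a with 10% FBS at 37 °C/5% CO2, washed twice and held in 1x HBSS for 1 h. CID 2745687 was pre-incubated 10 min at varying doses, then agonist added at a fixed dose. DMR amplitude read 10 min poststimulation, background corrected. Two independent runs, each in duplicate (n = 4).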

[8] = biological target: T1, G-protein coupled receptor 35; assay: Agonist activity at GPR35 in human HT-29 cells at 2 uM by dynamic mass redistribution assay in presence of CID 2745687; format: functional, cell-based; summary of the method: as §2
[9] = biological target: T1, G-protein coupled receptor 35; assay: Agonist activity at GPR35 in human U20S cells expressing beta-lactamase and Gal4-VP16 transcription factor assessed as beta arrestin translocation at 100 uM after 5 hrs by Tango assay in the presence of ML-145; format: functional, cell-based; settings: U2OS; summary of the method: as §1
[10] = biological target: T1, G-protein coupled receptor 35; assay: Agonist activity at GPR35 in human HT-29 cells at 125 nM by dynamic mass redistribution assay in presence of CID 2745687; format: functional, cell-based; summary of the method: as §2
[11] = biological target: T1, G-protein coupled receptor 35; assay: Agonist activity at GPR35 in human U20S cells expressing beta-lactamase and Gal4-VP16 transcription factor assessed as beta arrestin translocation at 10 uM after 5 hrs by Tango assay in the presence of ML-145; format: functional, cell-based; settings: U2OS; summary of the method: as §1
[12] = biological target: T1, G-protein coupled receptor 35; assay: Agonist activity at GPR35 in human HT-29 cells assessed as receptor internalization at 12.5 uM after 1 hr by confocal microscopy; format: functional, cell-based
Summary of the method: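 HT-29 cells treated 1 h with agonist in assay vehicle containing 0.1% DMSO (vehicle control), then permeabilized and immunostained with anti-GPR35 plus fluorescent secondary antibody. Internalization judged from confocal fluorescence images.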

T1 sequence (Q9HC97 whole entry, the tested form may be a part): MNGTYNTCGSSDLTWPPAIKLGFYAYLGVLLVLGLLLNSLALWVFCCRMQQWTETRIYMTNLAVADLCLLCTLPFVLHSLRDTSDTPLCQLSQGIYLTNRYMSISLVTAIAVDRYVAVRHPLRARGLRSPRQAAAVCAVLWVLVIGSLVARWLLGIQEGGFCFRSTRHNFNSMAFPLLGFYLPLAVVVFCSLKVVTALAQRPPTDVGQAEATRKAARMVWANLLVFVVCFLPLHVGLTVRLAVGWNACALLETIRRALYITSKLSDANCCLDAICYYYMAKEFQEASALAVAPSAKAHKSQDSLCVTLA

EC50 ([1]; read-out: EC50) [µM]	Efficacy [2] [%]	Efficacy [3] [pm]	EC50 ([4]; read-out: EC50) [µM]	SMILES	also measured
0.51	52	230	31.1	O=C(O)c1sc2c(Br)c(Br)sc2c1C(F)(F)F	
0.63	120	210	26.9	Cc1c(C(=O)O)[nH]c2c(-c3cccnc3)csc12	Activity [5]: inactive
0.061	113	290	8.3	Cc1c(C(=O)O)sc2c(Br)csc12	Activity [1]: Dose-dependent effect; Activity [6]: inactive; Activity [7]: inactive
1.29	52	268	22.2	Cc1sc2c(C)c(C(=O)O)sc2c1Br	
5.3	77	290	87.5	Cc1c(C(=O)O)n(C)c2c(Br)csc12	
0.7	52	232	36.5	Cc1c(C(=O)O)sc2c(Br)c(Br)sc12	Activity [1]: Dose-dependent effect; Activity [8]: inactive
0.26	107	232	17.6	Cc1c(C(=O)O)sc2c(-c3ccsc3)csc12	Activity [9]: inactive
	> 60	202	> 500	O=C(O)c1cc(=O)c2ccccc2[nH]1 [TRANSTORINE]	EC50 ([1]; ht-29, read-out: EC50): 152 µM
1.48	102	257	54.8	C#Cc1csc2c(C)c(C(=O)O)sc12	
2.63	46	246	504	O=C(O)c1sc2c(Br)csc2c1C1CC1	
0.016	96	228	2.46	O=C(O)c1sc2c(Br)c(Br)sc2c1O	Activity [1]: Dose-dependent effect; Activity [10]: inactive; Activity [11]: inactive
8.37	35	228	119	Cc1c(C(=O)O)[nH]c2c(C3CC3)csc12	
11.8	24	222	113	Cc1c(C(=O)O)[nH]c2c(Br)csc12	
0.37	102	180	52.5	Cc1c(C(=O)O)sc2c(-c3cn[nH]c3)csc12	
				CCOC(=O)c1sc2c(Br)c(Br)sc2c1C(F)(F)F	EC50 ([1]; ht-29): Not Active; EC50 ([4]; u2os): Not Active
9.78	64	159	340	O=C(O)c1sc2ccsc2c1O	
1.03	68	262	39.2	O=C(O)c1sc2c(Br)csc2c1Cl	
0.95	101	262	52.4	Cc1c(C(=O)O)sc2c(C3CC3)csc12	
0.24	118	223	11.8	Cc1c(C(=O)O)sc2c(-c3cccnc3)csc12	Activity [12]: Active
